Compound activity as filed in PubChem BioAssay.
Sampled rows, rich in hits. Any-hit rate of the full collection: about 1.7%.
HCV core dimer – inhibitors of HCV core protein dimerization, primary screen, biochemical, TR-FRET, high-throughput | TR-FRET GST/Flag-core106 dimerization, 1536-well | inhibition, % at 5 µM | AID 1899, 2009 | 0.33% of 300,000 active;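 active means inhibition above the mean of all tested compounds plus 3 SD, set per screening campaign, cut at about 45% in these data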
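System: GST/Flag-tagged HCV core106 proteins. Incubation: compound-protein-antibody incubation 4 h at 22.5 °C. Technique: HTRF with 340 nm excitation, 617/671 nm emission. Medium: KF-containing HEPES buffer, pH 7.45, DTT, CHAPS, BSA. Read-out: inhibition (%) from 671 over 617 nm ratio. Also added: Eu(K)-anti-GST 90 ng/mL plus XL665-anti-Flag 1 µg/mL.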
HCV NS3 hel inh – inhibitors of HCV NS3 helicase, primary screen, biochemical, Cy5 molecular beacon fluorescence. NS3 helicase DNA unwinding. 0.56% of 290,000 active. inhibition, % at 10.9 µM. Hepatitis C virus NS3 helicase;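 active means inhibition above the mean of all tested compounds plus 3 SD, set per campaign, cut at about 35% in these data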;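 further: 0% = DMSO wells and 100% = thioflavine S control wells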
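System: HCV NS3 helicase fragment; control set: DMSO and thioflavine S; technique: Cy5 fluorescence at 0 and 60 min, beacon hairpin quenching; reagent: beacon DNA duplex substrate plus ATP; replicates: singlicate; schedule: 1 h reaction at 25 °C, ATP-initiated; medium: MOPS buffer pH 6.5 with MgCl2, DTT, Tween20, BSA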
EBV gp42 inh – Epstein-Barr virus gp42 inhibitors, primary screen, biochemical, uHTS, fluorescence polarization; 0.42% of 220,000 active; inhibition, % (tested at 21.74 µM); Fluorescence polarization binding assay, mP read-out; Glycoprotein 42 (Epstein-Barr virus (strain AG876)), Q1HVG2; in the data active means inhibition above about 50%
ZTA counter – blocks Epstein-Barr virus ZTA, an EBNA-1 counter-screen; P03206; ZTA-DNA binding, fluorescence polarization; inhibition, % at 11 µM; 0.15% of 320,000 active; AID 2234; in the data active means inhibition above about 33%
MEX-5 binding – MEX-5 zinc finger RNA-binding disruptors – biochemical, C. elegans, fluorescence polarization, MLPCN library, primary screen | Zinc finger protein mex-5 (Caenorhabditis elegans), Q9XUB2 | MEX-5/FITC-TCR2 RNA binding; active compounds read low | activity score (negative = inhibition of binding), % at 10 µM | 0.38% of 300,000 active | AID 1832, 2009;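 active means inhibition past about -25% in most replicates, and total fluorescence under double the plate's negative control median, limit read from the data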;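 further: 0% = DMSO and -100% = 5 µM competing unlabeled TCR2 RNA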
Target sequence (Q9XUB2 whole entry, looked up): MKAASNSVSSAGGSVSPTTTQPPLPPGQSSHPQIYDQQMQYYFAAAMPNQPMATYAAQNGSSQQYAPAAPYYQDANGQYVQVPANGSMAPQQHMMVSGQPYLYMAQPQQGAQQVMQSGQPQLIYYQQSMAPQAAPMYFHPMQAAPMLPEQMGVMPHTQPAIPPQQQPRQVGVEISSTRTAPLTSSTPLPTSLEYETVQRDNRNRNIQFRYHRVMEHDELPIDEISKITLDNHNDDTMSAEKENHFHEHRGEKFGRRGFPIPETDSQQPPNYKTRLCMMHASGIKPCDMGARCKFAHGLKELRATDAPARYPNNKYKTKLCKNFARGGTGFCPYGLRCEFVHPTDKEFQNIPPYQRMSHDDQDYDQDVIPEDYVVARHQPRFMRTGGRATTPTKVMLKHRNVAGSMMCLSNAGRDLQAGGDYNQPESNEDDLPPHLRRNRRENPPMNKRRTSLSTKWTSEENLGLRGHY
EBNA-1 inhibitor – EBNA-1 DNA-binding inhibitors, primary screen, biochemical, fluorescence polarization | inhibition, % at 14.8 µM | 0.34% of 300,000 active | AID 1950, 2009; in the data active means inhibition above about 28%
NS3 helicase cf – HCV NS3 helicase inhibitors, retest, confirmation, biochemical, Cy5 molecular beacon fluorescence, triplicate; 31% of 1,600 active; inhibition, % at 10.9 µM; shares compounds with HCV NS3 hel inh; AID 1943, 2009; NS3 helicase DNA unwinding;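 active means inhibition above the mean of all tested compounds plus 3 SD, cutoff set per campaign, cut at about 36% in these data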
FID counter trip – compounds displacing fluorescent DNA intercalator, artefact control for HCV NS3 helicase inhibitor project, biochemical, FID fluorescence, triplicate. 4% of 1,600 active. AID 1945, 2009. inhibition, % at 7.9 µM. DNA fluorescent intercalator displacement. shares compounds with HCV NS3 hel inh; in the data active means inhibition above about 37%;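 further: 0% = vehicle and 100% = reference compound; higher means more displacement of ethidium bromide from the DNA hairpin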
EBNA-1 confirm – EBNA-1 DNA-binding inhibitors, retest, confirmation, biochemical, fluorescence polarization, triplicate | shares compounds with EBNA-1 inhibitor | Recombinant EBNA-1 DBD, Cy5-DNA fluorescence polarization | inhibition, % at 14.8 µM | 35% of 830 active;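 active means mean inhibition across replicates above a set limit taken from the earlier primary screen, cut at about 28% in these data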;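 further: plate controls were EBNA-1 protein with DMSO for no effect and wells lacking EBNA-1 for full effect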
ZTA DNA inh trip – EBV Zta DNA binding inhibitors, counter-screen for EBNA-1 inhibitor project, biochemical, fluorescence polarization, triplicate | shares compounds with EBNA-1 inhibitor | Zta-ZRE DNA binding, Cy5 fluorescence polarization | inhibition, % at 11.1 µM | 830 tested, under 10 active | AID 2328, 2010;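 active means mean inhibition over triplicates above a set limit taken from the primary EBNA-1 screen, cut at about 37% in these data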;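 further: purified full length Zta protein with Cy5 labeled ZRE DNA probe; 0% = Zta with DMSO and 100% = wells lacking Zta protein; inhibitors lower polarization by freeing the labeled DNA probe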
An asterisk follows results filed as active; x = no result given.

SMILES | HCV core dimer | HCV NS3 hel inh | EBV gp42 inh | ZTA counter | MEX-5 binding | EBNA-1 inhibitor | NS3 helicase cf | FID counter trip | others
COc1ccc(C(=O)Nc2ccc(C(=O)OCC(=O)c3ccccc3)cc2)cc1 | 22 | 5 | -2 | -6 | -1 | -7 | x | x
Cc1ccc(NC(N)=S)cc1 | 0 | 36* | -15 | -16 | 0 | 9 | 2 | 3
COC(=O)c1ccc(OC(C)C(=O)c2ccc(C)cc2)cc1 (stereo unspecified) | 7 | 37* | -13 | -13 | -2 | 17 | -8 | -16
COc1ccc(NC(=O)Nc2nnc(N3CCCCC3C)s2)cc1OC (stereo unspecified) | -8 | 0 | 8 | 2 | 0 | -3 | x | x
CCOC(=O)C1=C(C)NC2=C(C(=O)c3ccccc32)C1c1ccc(O)cc1 (stereo unspecified) | -46 | -1 | 16 | -26 | 1 | 4 | x | x
NC(=S)N/N=C/c1ccc2cccc(OCc3ccccc3)c2n1 | -4 | 39* | x | -29 | 1 | -2 | -2 | -21
Cc1cc(C)nc(N/N=C/C2=C(N3CCOCC3)C(=C\c3ccc(Cl)cc3)/CC2)n1 | 17 | 36* | -2 | 8 | -1 | 1 | -6 | -10
CC(/C=C1\SC(=S)N(NC(=O)c2ccccc2C)C1=O)=C\c1ccccc1 | 24 | 10 | -10 | 9 | 2 | -2 | x | x
Oc1ccc(N=Nc2ccccc2C(F)(F)F)c2cccnc12 | 5 | 49* | x | 5 | -1 | 95* | 0 | 3 | EBNA-1 confirm=-1;ZTA DNA inh trip=2
CCCCn1c(N)c(N(CCC(C)C)C(=O)c2cc(-c3ccco3)nc3ccccc23)c(=O)[nH]c1=O | 49* | 41* | x | -3 | -2 | 51* | 9 | 3 | EBNA-1 confirm=-16;ZTA DNA inh trip=3
COc1ccc(C(NC(=O)/C=C\c2ccco2)c2ccc(OC)c(OC)c2)cc1 (stereo unspecified) | 8 | 37* | 3 | -5 | 3 | 39* | -10 | -35 | EBNA-1 confirm=1;ZTA DNA inh trip=16
COc1cc(OC)c2ccc(=O)oc2c1C(CC(=O)N1CCCC1)c1ccc2c(c1)OCO2 (stereo unspecified) | -6 | x | -4 | -13 | -6 | 6 | x | x
OCc1cc(Br)ccc1OCc1nc2ccccc2s1 | -12 | 38* | x | -22 | -2 | -6 | -4 | -15
C/C(=N\NC(=O)c1c(Cl)cnn1C)c1ccc(NC(=O)c2ccc(Br)o2)cc1 | x | -6 | x | x | 0 | x | x | x
Cc1ccc(NC(=S)Nc2cccc(-c3n[nH]c(=S)o3)c2)cc1 | -5 | 39* | -10 | -10 | 0 | -5 | 35 | -6
CC(Sc1ccccc1)C(=O)N/N=C/c1ccccc1 (stereo unspecified) | 5 | x | x | 15 | 1 | 5 | x | x
CC(C)(CNc1ccc(C(F)(F)F)cc1[N+](=O)[O-])N1CCOCC1 | 0 | -7 | x | 4 | 0 | 1 | x | x
CC(C)c1ccc(N(CC(=O)NC2CCCC2)C(=O)CCC(=O)Nc2nccs2)cc1 | 16 | -6 | x | -8 | 4 | 2 | x | x
